MrgX1 ag = agonists of human MrgX1 receptor, primary screen, HEK293 cells, Fluo-4 calcium flux; B-score at 10 µM; AID 588627, 2011; Fluo-4 calcium fluorescence, agonist mode; stronger effect = higher value; Mas-related G-protein coupled receptor member X1 (Homo sapiens), Q96LB2; 310,000 compounds, 0.44% hits;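 active = calcium response B-score plate-corrected fluorescence ratio at least 3 library SD, with starting fluorescence B-score inside 5 SD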
Target sequence (Q96LB2 whole entry, looked up): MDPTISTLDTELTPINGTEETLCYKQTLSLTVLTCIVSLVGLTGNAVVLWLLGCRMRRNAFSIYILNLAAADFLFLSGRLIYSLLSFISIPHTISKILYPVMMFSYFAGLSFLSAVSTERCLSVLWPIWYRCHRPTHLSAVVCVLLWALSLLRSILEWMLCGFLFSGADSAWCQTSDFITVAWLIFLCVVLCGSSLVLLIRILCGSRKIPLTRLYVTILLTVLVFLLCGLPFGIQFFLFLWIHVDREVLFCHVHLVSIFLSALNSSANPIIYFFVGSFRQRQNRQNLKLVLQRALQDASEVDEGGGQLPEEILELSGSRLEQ
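System: HEK293 cells stably expressing human MrgX1 receptor; Dosing: test compound in the initial addition of three; Schedule: overnight plating, then 30 min 37 °C plus 30 min room-temperature dye loading; Detection: kinetic calcium dye fluorescence, Fluo-4 NW; Controls: per-plate positive and negative controls for Z′ factor.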
MrgX1 antag = antagonists of human MrgX1 receptor, primary screen, HEK293 cells, Fluo-4 calcium flux | Mas-related G-protein coupled receptor member X1 (Homo sapiens), Q96LB2 | BAM8-22 antagonism; stronger effect = lower value | B-score at 10 µM | 310,000 compounds, 1.3% hits | AID 588676, 2011;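 active = calcium-response B-score plate-corrected more than 3 library SD below zero, starting fluorescence within 5 deviations, no agonist response on first addition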;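 note: peak minus trough fluorescence over baseline after final BAM8-22 challenge near maximal dose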
RGS4 inh = RGS4 inhibitors, primary screen, cell-based, HEK293 M3R inducible RGS4, calcium flux; AID 463165, 2010; Regulator of G-protein signaling 4 (Homo sapiens), P49798; B-score at 10 µM; 310,000 compounds, 0.45% hits; Fluo-4 calcium flux; stronger effect = higher value; triggered by carbachol at its EC20;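 active = B-score, a plate-corrected calcium signal, over three deviations above library mean, with baseline fluorescence within five deviations of library mean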;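 note: RGS4 expression induced by doxycycline in cells with stable M3 receptor; B-score is computed from the integrated fluorescence ratio over baseline after carbachol; higher B-score means a larger calcium signal and so more RGS4 inhibition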
Target sequence (P49798 whole entry, looked up): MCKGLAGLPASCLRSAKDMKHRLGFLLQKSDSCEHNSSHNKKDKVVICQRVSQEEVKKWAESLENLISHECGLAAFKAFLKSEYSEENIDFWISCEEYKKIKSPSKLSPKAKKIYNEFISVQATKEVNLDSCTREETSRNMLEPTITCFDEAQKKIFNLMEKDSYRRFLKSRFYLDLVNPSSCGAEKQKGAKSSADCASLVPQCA
MrgX1 PAM = positive allosteric modulators of MrgX1, primary screen, HEK293 cells, Fluo-4 calcium flux | Mas-related G-protein coupled receptor member X1 (Homo sapiens), Q96LB2 | FDSS; stronger effect = higher value | B-score at 10 µM | 310,000 compounds, 0.63% hits | AID 588675, 2011;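 active = plate-corrected calcium response at least 3 library SD above typical, normal starting fluorescence, not activating the receptor alone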;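 note: compound read alongside a low EC10 to EC30 dose of BAM8-22 agonist; peak minus trough fluorescence over baseline measured at the second addition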
RGS4 act = RGS4 potentiators or activators, primary screen, cell-based, HEK293 M3R inducible RGS4, calcium flux. 310,000 compounds, 0.92% hits. B-score at 10 µM. carbachol calcium flux Fluo4; stronger effect = lower value;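 active = B-score of the integrated calcium signal more than 4 SD below the library mean, with starting fluorescence not abnormally high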;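 note: negative B-score means reduced calcium response which marks RGS4 activation or potentiation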
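System – HEK293 FlpIn-TREx cells, stable M3R, doxycycline-inducible RGS4 · Reagent – ECmax carbachol challenge · Times – compound preincubation 20 min at room temperature before agonist · Technique – Fluo4 fluorescence kinetic imaging of calcium · Measure – B score of integrated Fluo4 ratio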
* = called active by the depositor. This is a sample that favours compounds with a hit; in the whole collection about 3.5% have one here.

Cc1ccc(C(=O)OCCc2sc[n+](Cc3ccccc3)c2C)cc1 was read as MrgX1 ag inactive, MrgX1 antag inactive, RGS4 inh inactive, MrgX1 PAM inactive and RGS4 act -9.09*.
`O=[N+]([O-])c1ccc(N/N=C/c2ccc(OCc3cccc4ccccc34)cc2)nc1` gave MrgX1 ag inactive, MrgX1 antag inactive, RGS4 inh inactive, MrgX1 PAM inactive and RGS4 act inactive.
For Cc1cc(O)c(C(C[N+](=O)[O-])c2ccc(Cl)cc2)c(=O)o1 (stereo not given) the results were MrgX1 ag inactive, MrgX1 antag inactive, RGS4 inh inactive, MrgX1 PAM inactive and RGS4 act inactive.
Cc1cc(C)nc(NNC(=O)c2ccccc2O)n1 was read as MrgX1 ag inactive, MrgX1 antag inactive, RGS4 inh inactive, MrgX1 PAM inactive and RGS4 act inactive.
`Cc1nc2nc(SCC(=O)NCCCN3CCCCCC3)nn2c(C)c1Cc1ccccc1` gave MrgX1 ag inactive, MrgX1 antag inactive, RGS4 inh inactive, MrgX1 PAM inactive and RGS4 act -7.45*.
Screening CC(C)(C)c1[nH]nc2c1C(c1cccnc1)C(C#N)=C(N)O2 (stereo not given) returned MrgX1 ag inactive, MrgX1 antag inactive, RGS4 inh inactive, MrgX1 PAM inactive and RGS4 act inactive.
Screening O=C(NC1CC(=O)N(c2cccc(F)c2)C1)N1CCN(C(=O)c2ccco2)CC1 (stereo not given) returned MrgX1 ag inactive, MrgX1 antag inactive, RGS4 inh inactive, MrgX1 PAM inactive and RGS4 act inactive.
For COc1ccc(N2CCN(C(=O)c3ccc4c(c3)NC(=O)C(CSCc3cccc(F)c3)N4)CC2)cc1 (stereo not given) the results were MrgX1 ag 36.3*, MrgX1 antag inactive, RGS4 inh inactive, MrgX1 PAM inactive and RGS4 act inactive.
For CCOc1ncccc1C(=O)Nc1ccc(C)cn1 the results were MrgX1 ag inactive, MrgX1 antag inactive, RGS4 inh inactive, MrgX1 PAM inactive and RGS4 act inactive.
Screening COc1cc(C(=O)C(=O)c2ccc(O)c(OC)c2)ccc1O returned MrgX1 ag inactive, MrgX1 antag inactive, RGS4 inh inactive, MrgX1 PAM inactive and RGS4 act inactive.
CCC1CCc2c([nH]c3ccccc3c2=O)O1 (stereo not given) was read as MrgX1 ag inactive, MrgX1 antag inactive, RGS4 inh inactive, MrgX1 PAM inactive and RGS4 act inactive.
`Cc1ccc2nc(C)/c(=N\O)c(C)nc2c1` gave MrgX1 ag inactive, MrgX1 antag inactive, RGS4 inh inactive, MrgX1 PAM 9.99* and RGS4 act inactive.
`O=C(/C=C/c1ccco1)NCC(=O)N/N=C/c1ccc(Cl)cc1` gave MrgX1 ag inactive, MrgX1 antag -4.97*, RGS4 inh inactive, MrgX1 PAM inactive and RGS4 act inactive.
For CCOC(=O)c1c(-c2ccccc2)oc2ccc(OCC(O)CNCCN(C)C)cc12 (stereo not given) the results were MrgX1 ag inactive, MrgX1 antag inactive, RGS4 inh inactive, MrgX1 PAM inactive and RGS4 act -7.61*.
For CCOc1ccc(-n2nc3c(=O)n(CCN4CCCCC4)nc(C)c3c2C)cc1 the results were MrgX1 ag inactive, MrgX1 antag inactive, RGS4 inh inactive, MrgX1 PAM inactive and RGS4 act -8.51*.
For CCC(CC)C1=NN2C(=N)/C(=C\c3cc(C)n(-c4cccc(C)c4)c3C)C(=O)N=C2S1 the results were MrgX1 ag inactive, MrgX1 antag inactive, RGS4 inh inactive, MrgX1 PAM inactive and RGS4 act -7.56*.
`O=C(O)c1cccc(-c2ccc(/C=c3/sc4nc5ccccc5n4c3=O)o2)c1` gave MrgX1 ag inactive, MrgX1 antag -12.2*, RGS4 inh inactive, MrgX1 PAM inactive and RGS4 act inactive.
`O=S(=O)(NC(=NCc1ccccc1)c1ccc(F)cc1)c1ccc(Cl)cc1` gave MrgX1 ag inactive, MrgX1 antag inactive, RGS4 inh inactive, MrgX1 PAM inactive and RGS4 act inactive.
Screening CCn1c2ccc(C)cc2c2nnc(NN)nc21 returned MrgX1 ag 28.9*, MrgX1 antag inactive, RGS4 inh inactive, MrgX1 PAM inactive and RGS4 act inactive.
`COC(=O)N/N=C/c1cc(Br)ccc1O` gave MrgX1 ag inactive, MrgX1 antag inactive, RGS4 inh inactive, MrgX1 PAM inactive and RGS4 act inactive.
For O=c1oc(-c2ccccc2)cc(Cl)c1Cl the results were MrgX1 ag inactive, MrgX1 antag inactive, RGS4 inh inactive, MrgX1 PAM inactive and RGS4 act inactive.
Screening O=C1OCCN1C(=O)[C@H]1[C@H](c2ccc(F)cc2)C(c2ccc(F)cc2)=NN1c1ccc(Br)cc1 returned MrgX1 ag inactive, MrgX1 antag inactive, RGS4 inh inactive, MrgX1 PAM inactive and RGS4 act -9.23*.
`Cc1c(OCC(=O)N(C)c2ccccc2)ccc2c3c(c(=O)oc12)CCC3` gave MrgX1 ag inactive, MrgX1 antag inactive, RGS4 inh inactive, MrgX1 PAM inactive and RGS4 act inactive.
COc1ccccc1-n1c(CNC(=O)c2ccco2)n[nH]c1=S was read as MrgX1 ag inactive, MrgX1 antag inactive, RGS4 inh inactive, MrgX1 PAM inactive and RGS4 act inactive.
`CC(CCc1ccccc1)NC(=O)COc1cc(F)ccc1[N+](=O)[O-]` (stereo not given) gave MrgX1 ag inactive, MrgX1 antag inactive, RGS4 inh inactive, MrgX1 PAM 8.31* and RGS4 act inactive.
`C=CCOc1ccc(Br)cc1/C=N/O` gave MrgX1 ag inactive, MrgX1 antag inactive, RGS4 inh inactive, MrgX1 PAM inactive and RGS4 act inactive.
Screening COc1ccc(NC(=O)C/C(C)=N/NC(=O)C(=O)NC2CCCCC2)c(OC)c1 returned MrgX1 ag inactive, MrgX1 antag inactive, RGS4 inh inactive, MrgX1 PAM 9.21* and RGS4 act inactive.
`CC(=O)c1ccc(OCCCC(=O)NC(C)c2ccc(S(N)(=O)=O)cc2)cc1` (stereo not given) gave MrgX1 ag inactive, MrgX1 antag inactive, RGS4 inh inactive, MrgX1 PAM 6.64* and RGS4 act inactive.
Cn1cc(C(=O)N/N=C/C2=C(N3CCOCC3)C(=C\c3ccccc3)/CC2)ccc1=O was read as MrgX1 ag inactive, MrgX1 antag inactive, RGS4 inh inactive, MrgX1 PAM inactive and RGS4 act inactive.
CCC(C)Sc1cc(-c2nc3ccc(C)cn3c2NCc2ccccc2)ccc1OC (stereo not given) was read as MrgX1 ag inactive, MrgX1 antag inactive, RGS4 inh inactive, MrgX1 PAM inactive and RGS4 act inactive.
